Experimental data taken from ChEMBL document CHEMBL4477177, “Antituberculosis Activity of a Naturally Occurring Flavonoid, Isorhamnetin” (J Nat Prod, 2016).
Converted amounts (≈) assume the structure as drawn. The source made the active and inactive calls. No cut-off for these calls is given here.

What was measured:
[1] = test system: Mycobacterium tuberculosis; experiment: Antitubercular activity against Mycobacterium tuberculosis H37Rv ATCC 27294 incubated for 7 days by resazurin assay; type: functional; settings: H37Rv ATCC 27294, 168 h
[2] = target: T1, MAP kinase p38 (Homo sapiens) (UniProt O15264+Q15759+Q16539+P53778); experiment: Binding affinity to human C-terminally His-tagged p38 expressed in Escherichia coli BL21 by fluorescence quenching based spectrofluorometric analysis
Outline: (§1)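 C-terminally His6-tagged ERK1 or p38 MAPK expressed in E. coli and purified. Protein at 10 μM in 50 mM sodium phosphate, 100 mM NaCl, pH 8.0, titrated with ligand to 1:10 protein:ligand. Excitation 290 nm, emission 290–500 nm. Binding constant K derived from fluorescence quenching.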

[3] = Lipophilicity, logP of the compound; type: physicochemical; settings: octanol/water
[4] = target: Mitogen-activated protein kinase 3 (Homo sapiens) (UniProt P27361); experiment: Binding affinity to human ERK1 expressed in Escherichia coli BL21 by fluorescence quenching based spectrofluorometric analysis; outline: as §1
Sequence of Mitogen-activated protein kinase 3 (Homo sapiens) (P27361 whole entry): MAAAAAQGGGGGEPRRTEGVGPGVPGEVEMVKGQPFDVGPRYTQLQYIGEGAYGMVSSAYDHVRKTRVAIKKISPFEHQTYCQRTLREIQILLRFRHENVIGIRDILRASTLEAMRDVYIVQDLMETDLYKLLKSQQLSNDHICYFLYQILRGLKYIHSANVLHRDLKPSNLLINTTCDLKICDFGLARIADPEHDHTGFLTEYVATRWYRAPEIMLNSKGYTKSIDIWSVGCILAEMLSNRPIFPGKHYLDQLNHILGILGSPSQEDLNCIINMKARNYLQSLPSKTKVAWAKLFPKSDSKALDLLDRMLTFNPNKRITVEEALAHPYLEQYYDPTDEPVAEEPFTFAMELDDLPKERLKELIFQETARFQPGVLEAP

[5] = test system: Mycobacterium tuberculosis; experiment: Antitubercular activity against Mycobacterium tuberculosis H37Rv P887 at 158 uM incubated for 1 to 9 days by inverted microscopic analysis; type: functional
Outline: (§2)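 Bacteria immobilised in 0.5% agarose within microfluidic channels of a 96-well chip. Compound (0–632 μM; rifampicin 0–19.4 μM) supplied in Middlebrook 7H9 with 10% OADC and allowed to diffuse in. Incubated at 37 °C; channel boundary imaged by inverted microscopy (40×) at 1, 3, 5, 7 and 9 days. MIC90 taken as lowest concentration giving 90% growth inhibition. Triplicate.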

[6] = test system: Mus musculus; experiment: Antiinflammatory activity against LPS-induced BALB/c mouse lung inflammation model assessed as lowering of IL-6 level at 0.01 to 0.5 mg/kg, ip administered for 1 hr followed by LPS stimulation for 12 hrs relative to vehicle-treated control; type: functional, organism-based
Outline: (§3)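 Female BALB/c mice, 6 weeks old, acclimatised 1 week; 6 groups of 3. Test agent (0.01, 0.1 or 0.5 mg/kg) given ip; 1 h later LPS 10 mg/kg ip in PBS. Sacrifice at 12 h. Whole lungs homogenised in NP-40 lysis buffer at 4 °C and centrifuged. Cytokines in supernatant measured by ELISA (OD 450 nm).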

[7] = test system: Mycobacterium tuberculosis; experiment: Antitubercular activity against MDR Mycobacterium tuberculosis M22 incubated for 1 to 9 days by inverted microscopic analysis; type: functional; outline: as §2
[8] = Toxicity in mouse at 0.01 to 0.5 mg/kg assessed as breathing; type: organism-based; settings: in vivo
[9] = Toxicity in mouse at 0.01 to 0.5 mg/kg assessed as change in ALT level; type: organism-based; settings: in vivo
Outline: (§4)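 BALB/c mice, 3 per group, given 0.01, 0.1 or 0.5 mg/kg ip; LPS 10 mg/kg ip 1 h later. Sacrificed at 12 h. Serum AST, ALT and BUN measured on an automated clinical analyser. Mean ± SD.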

[10] = test system: MRC5; experiment: Antiinflammatory activity against IFN-gamma-stimulated human MRC5 cells assessed as reduction of IL-12 mRNA level at 20 uM incubated for 3 hrs by RT-PCR analysis relative to control; type: functional; parameters: scale not given: the % may be the effect or the level left
Outline: (§5)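 MRC-5 cells cultured in DMEM with 10% FBS at 37 °C, 5% CO2, then stimulated with or without 20 ng/mL IFN-γ in presence or absence of test agent for 3 h. Competitive RT-PCR; targets amplified 25 cycles (annealing 57 °C). Band densitometry expressed relative to β-actin mRNA. Mean ± SD.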

[11] = Cytotoxicity against human MRC5 cells assessed as cell survival rate at 316 uM after 24 hrs by MTT assay; type: cell-based; settings: read-out: Survival
Outline: (§6)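 Cells treated for 24 h with test agent (0–400 μM) or rifampicin (0–16 μM), then MTT assay. Survival taken as A570 of treated cells over A570 of untreated cells, as a percentage. Average of triplicates from three independent experiments.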

[12] = test system: Mus musculus; experiment: Antiinflammatory activity against LPS-induced BALB/c mouse lung inflammation model assessed as lowering of IL-12 level at 0.01 to 0.5 mg/kg, ip administered for 1 hr followed by LPS stimulation for 12 hrs relative to vehicle-treated control; type: functional, organism-based; outline: as §3
[13] = Toxicity in mouse at 0.01 to 0.5 mg/kg assessed as change in BUN level; type: organism-based; settings: in vivo; outline: as §4
[14] = Toxicity in mouse at 0.01 to 0.5 mg/kg assessed as death; type: organism-based; settings: in vivo
[15] = test system: MRC5; experiment: Antiinflammatory activity against IFN-gamma-stimulated human MRC5 cells assessed as reduction of TNF-alpha production at 5 uM after 24 hrs by ELISA relative to control; type: functional; parameters: scale not given: the % may be the effect or the level left
Outline: (§7)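 MRC-5 cells stimulated with IFN-γ and exposed to test agent for 24 h. TNF-α and IL-12 in culture media measured by sandwich ELISA: capture antibody coated overnight at 4 °C, blocking 1 h, sample 2 h at RT, detection antibody 1 h, TMB substrate, stopped with 1 N H2SO4, OD 450 nm. Mean ± SD of at least three independent experiments.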

[16] = Cytotoxicity against human HaCaT cells assessed as cell survival rate at 400 uM after 24 hrs by MTT assay; type: cell-based; settings: read-out: Survival; outline: as §6
[17] = Toxicity in mouse at 0.01 to 0.5 mg/kg assessed as twisting; type: organism-based; settings: in vivo
[18] = Cytotoxicity against mouse NIH/3T3 cells assessed as cell survival rate at 158 uM after 24 hrs by MTT assay; type: cell-based, NIH3T3; settings: read-out: Survival; outline: as §6
[19] = test system: Mycobacterium tuberculosis; experiment: Antitubercular activity against MDR Mycobacterium tuberculosis X23 incubated for 1 to 9 days by inverted microscopic analysis; type: functional
[20] = Cytotoxicity against human HaCaT cells assessed as cell survival rate at 316 uM after 24 hrs by MTT assay; type: cell-based; settings: read-out: Survival; outline: as §6
[21] = test system: Mus musculus; experiment: Antiinflammatory activity against LPS-induced BALB/c mouse lung inflammation model assessed as lowering of IFN-gamma level at 0.01 to 0.5 mg/kg, ip administered for 1 hr followed by LPS stimulation for 12 hrs relative to vehicle-treated control; type: functional, organism-based; outline: as §3
[22] = test system: MRC5; experiment: Antiinflammatory activity against IFN-gamma-stimulated human MRC5 cells assessed as reduction of TNF-alpha mRNA level at 20 uM incubated for 3 hrs by RT-PCR analysis relative to control; type: functional; parameters: scale not given: the % may be the effect or the level left; outline: as §5
[23] = Cytotoxicity against mouse NIH/3T3 cells assessed as cell survival rate at 400 uM after 24 hrs by MTT assay; type: cell-based, NIH3T3; settings: read-out: Survival; outline: as §6
[24] = test system: Mycobacterium tuberculosis; experiment: Antitubercular activity against XDR Mycobacterium tuberculosis X24 incubated for 1 to 9 days by inverted microscopic analysis; type: functional; outline: as §2
[25] = test system: Mus musculus; experiment: Antiinflammatory activity against LPS-induced BALB/c mouse lung inflammation model assessed as lowering of IL-1beta level at 0.01 to 0.5 mg/kg, ip administered for 1 hr followed by LPS stimulation for 12 hrs relative to vehicle-treated control; type: functional, organism-based; outline: as §3
[26] = test system: MRC5; experiment: Antiinflammatory activity against IFN-gamma-stimulated human MRC5 cells assessed as reduction of IL-12 production at 10 uM after 24 hrs by ELISA relative to control; type: functional; parameters: scale not given: the % may be the effect or the level left; outline: as §7
[27] = test system: MRC5; experiment: Antiinflammatory activity against IFN-gamma-stimulated human MRC5 cells assessed as reduction of IL-6 mRNA level at 20 uM incubated for 3 hrs by RT-PCR analysis relative to control; type: functional; parameters: scale not given: the % may be the effect or the level left; outline: as §5
[28] = test system: MRC5; experiment: Antiinflammatory activity against IFN-gamma-stimulated human MRC5 cells assessed as reduction of IL-1beta mRNA level at 20 uM incubated for 3 hrs by RT-PCR analysis relative to control; type: functional; parameters: scale not given: the % may be the effect or the level left; outline: as §5
[29] = Cytotoxicity against human MRC5 cells assessed as cell survival rate at 158 uM after 24 hrs by MTT assay; type: cell-based; settings: read-out: Survival; outline: as §6
[30] = Toxicity in mouse at 0.01 to 0.5 mg/kg assessed as irritability; type: organism-based; settings: in vivo
[31] = target: T1, MAP kinase p38 (Homo sapiens); experiment: Downregulation of p38 phosphorylation in IFN-gamma-induced human MRC5 cells at 20 uM pretreated for 1 hr followed by IFN-gamma stimulation for 3 hrs by Western blot analysis; type: cell-based
Outline: (§8)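 MRC-5 cells pretreated with 20 μM agent for 1 h, then 20 ng/mL IFN-γ for 3 h. Cytoplasmic lysates prepared; 20 μg protein run on 10% SDS-PAGE and transferred to PVDF. Membranes blocked in 5% BSA/TBST and probed overnight at 4 °C with phospho-specific and total MAPK antibodies. β-Actin used as loading control.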

[32] = test system: MRC5; experiment: Antiinflammatory activity against IFN-gamma-stimulated human MRC5 cells assessed as reduction of MMP-1 mRNA level at 20 uM incubated for 3 hrs by RT-PCR analysis relative to control; type: functional; parameters: scale not given: the % may be the effect or the level left; outline: as §5
[33] = Toxicity in mouse at 0.01 to 0.5 mg/kg assessed as change in AST level; type: organism-based; settings: in vivo; outline: as §4
[34] = test system: MRC5; experiment: Antiinflammatory activity against IFN-gamma-stimulated human MRC5 cells assessed as reduction of TNF-alpha production at 10 uM after 24 hrs by ELISA relative to control; type: functional; parameters: scale not given: the % may be the effect or the level left; outline: as §7
[35] = target: Mitogen-activated protein kinase; ERK1/ERK2 (Homo sapiens) (UniProt P27361+P28482); experiment: Downregulation of ERK1/2 phosphorylation in IFN-gamma-induced human MRC5 cells at 20 uM pretreated for 1 hr followed by IFN-gamma stimulation for 3 hrs by Western blot analysis; type: cell-based; outline: as §8
Sequence of Mitogen-activated protein kinase; ERK1/ERK2 (Homo sapiens) (P27361 whole entry, looked up): as the sequence (P27361 whole entry) above
Sequence of Mitogen-activated protein kinase; ERK1/ERK2 (Homo sapiens) (P28482 whole entry, looked up): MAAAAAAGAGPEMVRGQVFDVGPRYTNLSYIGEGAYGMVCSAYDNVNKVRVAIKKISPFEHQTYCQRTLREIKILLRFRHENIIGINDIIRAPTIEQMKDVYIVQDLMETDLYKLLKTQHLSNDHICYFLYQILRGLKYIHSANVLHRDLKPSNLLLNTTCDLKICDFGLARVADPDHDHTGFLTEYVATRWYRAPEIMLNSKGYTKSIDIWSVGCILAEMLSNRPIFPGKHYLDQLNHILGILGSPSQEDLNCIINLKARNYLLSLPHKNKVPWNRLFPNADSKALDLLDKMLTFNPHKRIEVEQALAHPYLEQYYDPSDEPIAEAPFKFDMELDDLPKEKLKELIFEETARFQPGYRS

[36] = test system: MRC5; experiment: Antiinflammatory activity against IFN-gamma-stimulated human MRC5 cells assessed as reduction of IL-12 production at 5 uM after 24 hrs by ELISA relative to control; type: functional; parameters: scale not given: the % may be the effect or the level left; outline: as §7
[37] = target: Mitogen-activated protein kinase 8/9 (Homo sapiens) (UniProt P45983+P45984); experiment: Downregulation of JNK1/2 phosphorylation in IFN-gamma-induced human MRC5 cells at 20 uM pretreated for 1 hr followed by IFN-gamma stimulation for 3 hrs by Western blot analysis; type: cell-based; outline: as §8
Sequence of Mitogen-activated protein kinase 8/9 (Homo sapiens) (P45983 whole entry, looked up): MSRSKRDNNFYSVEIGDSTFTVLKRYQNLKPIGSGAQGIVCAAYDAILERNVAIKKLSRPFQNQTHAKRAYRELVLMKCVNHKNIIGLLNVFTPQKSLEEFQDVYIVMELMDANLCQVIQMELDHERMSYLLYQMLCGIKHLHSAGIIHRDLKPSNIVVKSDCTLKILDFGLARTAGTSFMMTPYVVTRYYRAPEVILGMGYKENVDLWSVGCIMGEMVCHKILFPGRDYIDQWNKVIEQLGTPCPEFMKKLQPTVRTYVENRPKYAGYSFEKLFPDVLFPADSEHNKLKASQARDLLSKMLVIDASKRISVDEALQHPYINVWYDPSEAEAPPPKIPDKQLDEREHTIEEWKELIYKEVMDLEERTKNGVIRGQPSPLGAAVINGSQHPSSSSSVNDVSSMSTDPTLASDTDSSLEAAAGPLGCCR
Sequence of Mitogen-activated protein kinase 8/9 (Homo sapiens) (P45984 whole entry, looked up): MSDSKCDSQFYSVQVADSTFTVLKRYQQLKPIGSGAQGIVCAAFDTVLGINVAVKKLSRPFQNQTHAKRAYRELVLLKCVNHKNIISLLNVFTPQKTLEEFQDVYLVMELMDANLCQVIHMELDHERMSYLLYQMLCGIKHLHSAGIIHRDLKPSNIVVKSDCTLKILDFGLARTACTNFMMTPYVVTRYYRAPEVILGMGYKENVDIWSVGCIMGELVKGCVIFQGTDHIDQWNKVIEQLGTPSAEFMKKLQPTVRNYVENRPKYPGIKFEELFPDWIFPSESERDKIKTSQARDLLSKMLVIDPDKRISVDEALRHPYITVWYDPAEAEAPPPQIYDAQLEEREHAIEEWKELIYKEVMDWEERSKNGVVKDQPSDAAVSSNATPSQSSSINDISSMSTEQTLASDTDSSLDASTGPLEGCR

[38] = Cytotoxicity against human HaCaT cells assessed as cell survival rate at 158 uM after 24 hrs by MTT assay; type: cell-based; settings: read-out: Survival; outline: as §6
[39] = test system: Mycobacterium tuberculosis; experiment: Antitubercular activity against Mycobacterium tuberculosis H37Rv P887 incubated for 1 to 9 days by inverted microscopic analysis; type: functional; outline: as §2
[40] = test system: Mycobacterium tuberculosis; experiment: Antitubercular activity against XDR Mycobacterium tuberculosis X59 incubated for 1 to 9 days by inverted microscopic analysis; type: functional; outline: as §2
[41] = Toxicity in mouse at 0.01 to 0.5 mg/kg assessed as weight loss; type: organism-based; settings: in vivo
[42] = Cytotoxicity against mouse NIH/3T3 cells assessed as cell survival rate at 316 uM after 24 hrs by MTT assay; type: cell-based, NIH3T3; settings: read-out: Survival; outline: as §6

O=c1c(O)c(-c2ccc(O)c(O)c2)oc2cc(O)cc(O)c12 [QUERCETIN]
MIC [1]: > 827 µM
K [2]: 9.87 ×10⁵ /M
logP [3]: 1.63
K [4]: 5.62 ×10⁵ /M

COc1cc(-c2oc3cc(O)cc(O)c3c(=O)c2O)ccc1O [ISORHAMNETIN]
inhibition at 158 µM [5]: 90%
Activity [6]: Active
MIC90 [7]: 316 µM (≈ 99.9 µg/mL)
Activity [8]: Non-Toxic
Activity [9]: Non-Toxic
Activity [10]: 76%
viability at 24 h, 316 µM [11]: 47%
Activity [12]: Active
Activity [13]: Non-Toxic
Activity [14]: Non-Toxic
K [2]: 7.6 ×10⁶ /M
Activity [15]: 37.5%
viability at 24 h, 400 µM [16]: 66%
Activity [17]: Non-Toxic
viability at 24 h, 158 µM [18]: 78%
MIC90 [19]: 316 µM (≈ 99.9 µg/mL)
viability at 24 h, 316 µM [20]: 71%
Activity [21]: Active
Activity [22]: 56%
viability at 24 h, 400 µM [23]: 58%
MIC90 [24]: 316 µM (≈ 99.9 µg/mL)
Activity [25]: Active
Activity [26]: 50%
Activity [27]: 69%
Activity [28]: 39%
viability at 24 h, 158 µM [29]: 54%
Activity [30]: Non-Toxic
Activity [31]: Active
logP [3]: 1.86
Activity [32]: 41%
Activity [33]: Non-Toxic
Activity [34]: 43.75%
Activity [35]: Active
Activity [36]: 45%
Activity [37]: inactive
viability at 24 h, 158 µM [38]: 90%
MIC90 [39]: 158 µM (≈ 50 µg/mL)
MIC90 [40]: 316 µM (≈ 99.9 µg/mL)
K [4]: 4.46 ×10⁶ /M
Activity [41]: Non-Toxic
viability at 24 h, 316 µM [42]: 63%
